From ChEMBL document CHEMBL1142621, “Galloylglucosides from berries of Pimenta dioica” (J Nat Prod, 2000)

Assays:
Format in all cases: functional
[1] = DPPH radical scavenging activity at 80 uM after 30 mins by spectrophotometric assay
Procedure, shortened: (§1)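 Compounds added to ethanolic DPPH radical solution (100 µM final). Mixtures were vortexed, then kept 30 min at 25 °C in a water bath in the dark. Remaining DPPH was read by absorbance at 517 nm. Scavenging = (A without compound − A with compound)/A without compound × 100. Means with SD from three independent experiments; column differences tested at p < 0.05.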

[2] = DPPH radical scavenging activity at 5 uM after 30 mins by spectrophotometric assay; procedure, shortened: as §1
[3] = DPPH radical scavenging activity at 10 uM after 30 mins by spectrophotometric assay; procedure, shortened: as §1
[4] = DPPH radical scavenging activity at 2.5 uM after 30 mins by spectrophotometric assay; procedure, shortened: as §1
[5] = DPPH radical scavenging activity at 40 uM after 30 mins by spectrophotometric assay; procedure, shortened: as §1
[6] = DPPH radical scavenging activity at 20 uM after 30 mins by spectrophotometric assay; procedure, shortened: as §1

Q: With Cc1cc(C(C)(C)C)c(O)c(C(C)(C)C)c1 as the compound, how does the Activity [1] read?
A: 68%

Q: And the Activity [2]?
A: 11.8%

Q: What about the Activity [3] of the same compound?
A: 16.7%

Q: And the Activity [4]?
A: 6.3%

Q: What about the Activity [5] of the same compound?
A: 47.5%

Q: What about the Activity [6] of the same compound?
A: 28.6%

Q: Which Activity [1] does the source give for Cc1c(C)c2c(c(C)c1O)CC[C@@](C)(CCC[C@H](C)CCC[C@H](C)CCCC(C)C)O2 here?
A: 95.8%

Q: And the Activity [2]?
A: 14%

Q: And the Activity [3]?
A: 23.4%

Q: What about the Activity [4] of the same compound?
A: 8.3%

Q: What about the Activity [5] of the same compound?
A: 95.7%

Q: What about the Activity [6] of the same compound?
A: 48.8%

Q: With C=CCc1ccc(O[C@@H]2O[C@H](COC(=O)c3cc(O)c(O)c(O)c3)[C@@H](O)[C@H](O)[C@H]2O)c(OC)c1 as the compound, how does the Activity [1] read?
A: 95.7%

Q: And the Activity [2]?
A: 31.7%

Q: And the Activity [3]?
A: 60.9%

Q: And the Activity [4]?
A: 15%

Q: What about the Activity [5] of the same compound?
A: 95.2%

Q: And the Activity [6]?
A: 95.2%

Q: For CC1=CC[C@@H](C(C)(C)O[C@@H]2O[C@H](COC(=O)c3cc(O)c(O)c(O)c3)[C@@H](O)[C@H](O)[C@H]2O)CC1, which Activity [1] is on record?
A: 95.4%

Q: And the Activity [2]?
A: 26.2%

Q: And the Activity [3]?
A: 48.4%

Q: And the Activity [4]?
A: 14.8%

Q: What about the Activity [5] of the same compound?
A: 95.4%

Q: What about the Activity [6] of the same compound?
A: 88.9%

Q: Which results are given for O=C(O)c1cc(O)c(O)c(O)c1?
A: Activity [1]: 95.7%; Activity [2]: 34.9%; Activity [3]: 61.6%; Activity [4]: 19%; Activity [5]: 94.8%; Activity [6]: 86.8%

Q: With CC1=CC[C@H](C(C)(C)O[C@@H]2O[C@H](COC(=O)c3cc(O)c(O)c(O)c3)[C@@H](O)[C@H](O)[C@H]2O)CC1 as the compound, how does the Activity [1] read?
A: 95.3%

Q: What about the Activity [2] of the same compound?
A: 24.5%

Q: And the Activity [3]?
A: 46.2%

Q: What about the Activity [4] of the same compound?
A: 12.9%

Q: What about the Activity [5] of the same compound?
A: 95.3%

Q: What about the Activity [6] of the same compound?
A: 90.1%

Q: With COc1cc(CC(CO)O[C@@H]2O[C@H](COC(=O)c3cc(O)c(O)c(O)c3)[C@@H](O)[C@H](O)[C@H]2O)ccc1O (mixture of isomers) as the compound, how does the Activity [1] read?
A: 95.6%

Q: And the Activity [2]?
A: 33.1%

Q: What about the Activity [3] of the same compound?
A: 56.9%

Q: What about the Activity [4] of the same compound?
A: 17.7%

Q: What about the Activity [5] of the same compound?
A: 95.3%

Q: What about the Activity [6] of the same compound?
A: 92.4%

Q: What does the source list for C=CCc1cc(OC)c(O)c(O[C@@H]2O[C@H](COC(=O)c3cc(O)c(O)c(O)c3)[C@@H](O)[C@H](O)[C@H]2O)c1?
A: Activity [1]: 95.8%; Activity [2]: 26.8%; Activity [3]: 53.6%; Activity [4]: 12.2%; Activity [5]: 95.7%; Activity [6]: 91.2%
